Data published in ChEMBL document CHEMBL4152241, “Discovery of coumarin-dihydroquinazolinone analogs as niacin receptor 1 agonist with in-vivo anti-obesity efficacy” (Eur J Med Chem, 2018).
Active and inactive are the calls of the source. No cut-off for these calls is given here.

Columns and labels:
[1] = test system: Mus musculus; assay: Anti-obesity activity in high fat diet-induced obese C57BL/6J mouse model assessed as reduction in body weight at 20 mg/kg, po for 6 weeks; assay type: functional
Summary of the method: (§1)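 Male C57BL/6J mice, 5-6 weeks old, 22-25 g, fed 60% fat diet to induce obesity. Dosed orally once at 20 mg/kg for six weeks; drug dissolved in DMSO, then mixed into 5% gum acacia in normal saline (working DMSO <5%). Controls were vehicle-treated HFD mice. Body weight was tracked, and fasting glucose was read by glucose meter after a 16 h fast; n=4-6.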

[2] = test system: Mus musculus; assay: Effect on total cholesterol level in high fat diet-induced obese C57BL/6J mouse model at 20 mg/kg, po for 6 weeks (reference value: 120.8 +/- 7.206 mg/dl); assay type: functional
[3] = test system: Mus musculus; assay: Anti-obesity activity in high fat diet-induced obese C57BL/6J mouse model assessed as reduction in body weight gain at 20 mg/kg, po for 6 weeks; assay type: functional, organism-based; summary of the method: as §1
[4] = test system: Mus musculus; assay: Anti-obesity activity in high fat diet-induced obese C57BL/6J mouse model assessed as fat mass at 20 mg/kg, po for 6 weeks by NMR-MRI analysis (reference value: 16.52 +/- 1.154 g); assay type: functional
[5] = test system: Mus musculus; assay: Effect on HDL cholesterol level in high fat diet-induced obese C57BL/6J mouse model at 20 mg/kg, po for 6 weeks (reference value: 57.8 +/- 3.385 mg/dl); assay type: functional
[6] = test system: Mus musculus; assay: Anti-obesity activity in high fat diet-induced obese C57BL/6J mouse model assessed as fasting glucose level at 20 mg/kg, po for 6 weeks (reference value: 93.17 +/- 5.793 mg/dL); assay type: functional; summary of the method: as §1
[7] = test system: Mus musculus; assay: Antiobesity activity in high fat diet-induced obese C57BL/6J mouse model assessed as improvement in glucose tolerance at 20 mg/kg, po measured post glucose challenge by intraperitoneal glucose tolerance test; assay type: functional, organism-based
Summary of the method: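 After six weeks of oral dosing (20 mg/kg) in HFD obese C57BL/6J mice, animals were fasted 16 h and baseline glucose was taken from the tail tip. Glucose 2 g/kg was given i.p., and blood glucose was measured at 15, 30, 60, 90 and 120 min. Mean ± SEM, 4-5 mice/group.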

[8] = test system: Mus musculus; assay: Effect on serum triglyceride level in high fat diet-induced obese C57BL/6J mouse model at 20 mg/kg, po for 6 weeks (reference value: 40.96 +/- 4.592 mg/dl); assay type: functional
[9] = test system: Mus musculus; assay: Anti-obesity activity in high fat diet-induced obese C57BL/6J mouse model assessed as lean mass at 20 mg/kg, po for 6 weeks by NMR-MRI analysis (reference value: 25.58 +/- 0.6789 g); assay type: functional
[10] = test system: Mus musculus; assay: Effect on LDL cholesterol level in high fat diet-induced obese C57BL/6J mouse model at 20 mg/kg, po for 6 weeks (reference value: 11.56 +/- 1.587 mg/dl); assay type: functional
[11] = test system: Mus musculus; assay: Anti-obesity activity in high fat diet-induced obese C57BL/6J mouse model assessed as plasma leptin level at 20 mg/kg, po for 6 weeks (reference value: 1751 +/- 325.4 pg/mg); assay type: functional
[12] = test system: Mus musculus; assay: Anti-obesity activity in high fat diet-induced obese C57BL/6J mouse model assessed as reduction in body weight gain at 10 mg/kg, po for 6 weeks; assay type: functional, organism-based
Summary of the method: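 High-fat (60% fat) diet-induced obese male C57BL/6J mice, started at 5-6 weeks old and 22-25 g. Oral dosing for six weeks from a DMSO stock diluted into 5% gum acacia/normal saline (working DMSO <5%), against HFD vehicle controls. Cumulative body weight gain tracked over treatment, n=4-5, analysed by two-way ANOVA.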

[13] = test system: Mus musculus; assay: Anti-obesity activity in high fat diet-induced obese C57BL/6J mouse model assessed as decrease in fat mass at 10 mg/kg, po for 6 weeks by NMR-MRI analysis; assay type: functional, organism-based
Summary of the method: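 Male C57BL/6J mice, 5-6 weeks old (22-25 g), made obese on a 60% fat diet. Dosed orally for six weeks, dissolved in DMSO then mixed into 5% gum acacia in normal saline (working DMSO <5%), against HFD vehicle-treated mice. Total body fat compared at end of treatment, n=4-5/group, by one-way ANOVA with Newman-Keuls test.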

COc1ccc(-c2cc3cc(C4Nc5ccccc5C(=O)N4C)cc(C)c3oc2=O)cc1 (stereo not drawn)
Activity [1]: 0.72 g
Activity [2]: 95.6 mg/dL
Activity [3]: Active
Activity [4]: 13.01 g
Activity [5]: 45.92 mg/dL
Activity [6]: 63 mg/dL
Activity [7]: inactive
Activity [8]: 36.97 mg/dL
Activity [9]: 23.16 g
Activity [10]: 10.4 mg/dL
Activity [11]: 807.6 pg/mg

C[C@H]1CNCCc2ccc(Cl)cc21
Activity [12]: Active
Activity [13]: Active
